Data taken from ChEMBL document CHEMBL4138097, “Investigation of pyrazolo-sulfonamides as putative small molecule oxytocin receptor agonists” (Eur J Med Chem, 2017).
The source made the active and inactive calls. No cut-off for these calls is given here. Where a SMILES comes first, the peptide text is derived from it. Bridges are numbered along the chain shown (N, C = ends). [ ]: non-standard residue; d: D form. Orn = NCCC[C@H](N)C(=O)O; Mpa = O=C(O)CCS

What was measured:
[1] = biological target: T1, Vasopressin V1a receptor (Homo sapiens, UniProt P37288); assay: Antagonist activity at human vasopressin 1a receptor expressed in HEK293 cell membranes assessed as inhibition of AVP-induced IP1 accumulation by measuring IP1 level at 100 nM measured after 1 hr by fluorescence assay relative to control; type: functional, cell-based; parameters: scale not given: the % may be the effect or the level left
Target sequence in this assay (P37288 whole entry, looked up): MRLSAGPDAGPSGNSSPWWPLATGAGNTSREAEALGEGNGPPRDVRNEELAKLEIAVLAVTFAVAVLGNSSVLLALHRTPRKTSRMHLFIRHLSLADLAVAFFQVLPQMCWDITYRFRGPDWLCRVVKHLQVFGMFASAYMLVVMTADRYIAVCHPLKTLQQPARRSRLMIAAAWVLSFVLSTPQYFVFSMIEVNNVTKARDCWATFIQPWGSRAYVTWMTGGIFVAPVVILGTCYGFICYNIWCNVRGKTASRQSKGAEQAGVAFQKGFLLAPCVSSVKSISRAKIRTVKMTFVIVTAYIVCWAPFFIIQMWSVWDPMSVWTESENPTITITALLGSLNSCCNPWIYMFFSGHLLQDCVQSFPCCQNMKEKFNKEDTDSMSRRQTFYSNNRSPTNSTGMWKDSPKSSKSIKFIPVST

[2] = biological target: T1, Vasopressin V1a receptor; assay: Agonist activity at human vasopressin 1a receptor expressed in HEK293 cell membranes assessed as increase in Ca2+ flux at 0.1 to 10 uM measured after 5 mins for every 2 secs by Ca5 dye based FLIPR assay; type: functional
Procedure, shortened: (§1)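 Intracellular Ca2+ read by FLIPR with Ca5 dye in HEK or stably transfected CHO cells expressing hOTR or hV1aR. Compounds added alone at 100 nM and 10 μM. Response taken as the change in fluorescence.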
Target sequence in this assay (P37288 whole entry, looked up): as above

[3] = biological target: T1, Vasopressin V1a receptor; assay: Antagonist activity at human vasopressin 1a receptor expressed in CHO cell membranes assessed as inhibition of AVP-induced IP1 accumulation by measuring IP1 level at 100 nM measured after 1 hr by fluorescence assay relative to control; type: functional, cell-based; parameters: scale not given: the % may be the effect or the level left
Target sequence in this assay (P37288 whole entry, looked up): as above

[4] = biological target: T1, Vasopressin V1a receptor; assay: Agonist activity at human vasopressin 1a receptor expressed in CHO cell membranes assessed as induction of IP1 accumulation at 0.1 to 10 uM measured after 1 hr by fluorescence assay; type: functional, cell-based
Procedure, shortened: (§2)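 IP1 accumulation in HEK or stably transfected CHO cells expressing hOTR or hV1aR. Compounds tested alone at 100 nM and 10 μM against vehicle (basal). Reference agonist was OT 10 nM at hOTR or AVP 10 nM at hV1aR. Non-transfected HEK cells given OT served as a specificity check. Mean ± S.E.M.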
Target sequence in this assay (P37288 whole entry, looked up): as above

[5] = biological target: T1, Vasopressin V1a receptor; assay: (§3) Antagonist activity at human vasopressin 1a receptor expressed in HEK293 cell membranes assessed as inhibition of AVP-induced increase in Ca2+ flux by measuring intracellular calcium level at 10 uM preincubated for 5 mins followed by AVP addition measured after 5 mins for every 2 secs by Ca5 dye based FLIPR assay (reference value: 5.2 +/- 0.2%); type: functional
Procedure, shortened: (§4)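 HEK cells were pre-incubated 5 min with compound (10 μM) or vehicle (0.1% DMSO). Agonist was then added: OT for hOTR, AVP for hV1aR. Peak Ca5 fluorescence was taken as fold-change over baseline. A 4-parameter fit gave pEC50 and Max. Run in duplicate with 5-6 independent replicates, mean ± S.E.M.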
Target sequence in this assay (P37288 whole entry, looked up): as above

[6] = biological target: T1, Vasopressin V1a receptor; assay: Displacement of [3H]-vasopressin from human vasopressin 1a receptor expressed in HEK293 cell membranes after 90 mins by microbeta scintillation counting method
Target sequence in this assay (P37288 whole entry): as the sequence (P37288 whole entry, looked up) above

[7] = biological target: T1, Vasopressin V1a receptor; assay: Antagonist activity at human vasopressin 1a receptor expressed in CHO cell membranes assessed as inhibition of AVP-induced IP1 accumulation by measuring IP1 level measured after 1 hr by fluorescence assay; type: functional, cell-based
Target sequence in this assay (P37288 whole entry): as the sequence (P37288 whole entry, looked up) above

[8] = biological target: T2, Oxytocin receptor (Homo sapiens) (UniProt P30559); assay: Agonist activity at human OTR expressed in CHO cell membranes assessed as increase in Ca2+ flux at 0.1 to 10 uM measured after 5 mins for every 2 secs by Ca5 dye based FLIPR assay; type: functional; procedure, shortened: as §1
T2 sequence (whole entry): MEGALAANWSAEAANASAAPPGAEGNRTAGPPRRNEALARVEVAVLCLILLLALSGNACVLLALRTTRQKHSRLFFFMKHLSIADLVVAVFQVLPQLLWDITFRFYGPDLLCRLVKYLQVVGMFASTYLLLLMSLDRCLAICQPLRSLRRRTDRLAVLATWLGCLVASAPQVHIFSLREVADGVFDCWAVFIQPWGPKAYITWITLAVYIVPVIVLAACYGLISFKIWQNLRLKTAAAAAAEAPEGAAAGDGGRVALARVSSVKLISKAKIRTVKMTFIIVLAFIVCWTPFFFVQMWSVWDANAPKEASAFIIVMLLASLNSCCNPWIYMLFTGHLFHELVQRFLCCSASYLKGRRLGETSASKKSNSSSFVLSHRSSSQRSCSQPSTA

[9] = biological target: T1, Vasopressin V1a receptor; assay: Agonist activity at human vasopressin 1a receptor expressed in HEK293 cell membranes assessed as induction of IP1 accumulation at 0.1 to 10 uM measured after 1 hr by fluorescence assay; type: functional, cell-based; procedure, shortened: as §2
Target sequence in this assay (P37288 whole entry, looked up): as the sequence (P37288 whole entry, looked up) above

[10] = biological target: T2, Oxytocin receptor (Homo sapiens); assay: as §3, with “OTR” for “vasopressin 1a receptor”, “OT-induced” for “AVP-induced”, “OT” for “AVP”, “4.5” for “5.2”, “0.1%)” for “0.2%)”; type: functional; procedure, shortened: as §4
[11] = biological target: T2, Oxytocin receptor (Homo sapiens); assay: Positive allosteric modulation of human OTR expressed in HEK293 cell membranes assessed as increase in OT-induced IP1 accumulation at 10 uM measured after 1 hr by fluorescence assay; type: functional, cell-based
Procedure, shortened: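 hOTR-transfected HEK cells treated with ~EC10 OT (3 nM) plus compound (10 μM) or vehicle (0.1% DMSO). IP1 measured and compared with OT plus vehicle. Mean ± S.E.M.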

[12] = biological target: T2, Oxytocin receptor (Homo sapiens); assay: Agonist activity at human OTR expressed in HEK293 cell membranes assessed as increase in Ca2+ flux at 0.1 to 10 uM measured after 5 mins for every 2 secs by Ca5 dye based FLIPR assay; type: functional; procedure, shortened: as §1
[13] = biological target: T2, Oxytocin receptor (Homo sapiens); assay: Agonist activity at human OTR expressed in HEK293 cell membranes induction of IP1 accumulation at 0.1 to 10 uM measured after 1 hr by fluorescence assay; type: functional, cell-based; procedure, shortened: as §2
[14] = biological target: T3, Oxytocin receptor (Homo sapiens, UniProt P30559); assay: Displacement of [3H]-oxytocin from human OTR expressed in HEK293 cell membranes after 90 mins by microbeta scintillation counting method
T3 sequence (P30559 whole entry): T2 sequence (whole entry)

[15] = biological target: T1, Vasopressin V1a receptor; assay: Antagonist activity at human vasopressin 1a receptor expressed in HEK293 cell membranes assessed as inhibition of AVP-induced IP1 accumulation by measuring IP1 level at 10 uM measured after 1 hr by fluorescence assay relative to control; type: functional, cell-based; parameters: scale not given: the % may be the effect or the level left
[16] = biological target: T2, Oxytocin receptor (Homo sapiens); assay: Antagonist activity at human OTR expressed in HEK293 cell membranes assessed as inhibition of OT-induced IP1 accumulation by measuring IP1 level at 10 uM measured after 1 hr by fluorescence assay relative to control; type: functional, cell-based; parameters: scale not given: the % may be the effect or the level left
[17] = biological target: T3, Oxytocin receptor; assay: Antagonist activity at human OTR expressed in CHO cell membranes assessed as inhibition of OT-induced IP1 accumulation measured after 1 hr by fluorescence assay; type: functional, cell-based
[18] = biological target: T3, Oxytocin receptor; assay: Antagonist activity at human OTR expressed in HEK293 cell membranes assessed as inhibition of OT-induced IP1 accumulation measured after 1 hr by fluorescence assay; type: functional, cell-based
[19] = biological target: T2, Oxytocin receptor (Homo sapiens); assay: Antagonist activity at human OTR expressed in HEK293 cell membranes assessed as inhibition of OT-induced IP1 accumulation by measuring IP1 level at 100 nM measured after 1 hr by flourescence assay relative to control; type: functional, cell-based; parameters: scale not given: the % may be the effect or the level left
[20] = biological target: T1, Vasopressin V1a receptor; assay: Antagonist activity at human vasopressin 1a receptor expressed in CHO cell membranes assessed as inhibition of AVP-induced IP1 accumulation by measuring IP1 level at 10 uM measured after 1 hr by fluorescence assay relative to control; type: functional, cell-based; parameters: scale not given: the % may be the effect or the level left
[21] = biological target: T1, Vasopressin V1a receptor; assay: Antagonist activity at human vasopressin 1a receptor expressed in HEK293 cell membranes assessed as inhibition of AVP-induced IP1 accumulation measured after 1 hr by fluorescence assay; type: functional, cell-based
Target sequence in this assay (P37288 whole entry): as the sequence (P37288 whole entry, looked up) above

[22] = biological target: T2, Oxytocin receptor (Homo sapiens); assay: Antagonist activity at human OTR expressed in CHO cell membranes assessed as inhibition of OT-induced IP1 accumulation by measuring IP1 level at 10 uM measured after 1 hr by fluorescence assay relative to control; type: functional, cell-based; parameters: scale not given: the % may be the effect or the level left
[23] = biological target: T2, Oxytocin receptor (Homo sapiens); assay: Antagonist activity at human OTR expressed in CHO cell membranes assessed as inhibition of OT-induced IP1 accumulation by measuring IP1 level at 100 nM measured after 1 hr by fluorescence assay relative to control; type: functional, cell-based; parameters: scale not given: the % may be the effect or the level left
[24] = biological target: T2, Oxytocin receptor (Homo sapiens); assay: Agonist activity at human OTR expressed in CHO cell membranes assessed as induction of IP1 accumulation at 0.1 to 10 uM measured after 1 hr by fluorescence assay; type: functional, cell-based; procedure, shortened: as §2
[25] = biological target: T1, Vasopressin V1a receptor; assay: Agonist activity at human vasopressin 1a receptor expressed in CHO cell membranes assessed as increase in Ca2+ flux at 0.1 to 10 uM measured after 5 mins for every 2 secs by Ca5 dye based FLIPR assay; type: functional; procedure, shortened: as §1

Activity [1] [%]	Activity [2]	Activity [3] [%]	Activity [4]	%max [5] [%]	Ki [6] [µM]	IC50 [7] [µM]	Activity [8]	Activity [9]	%max [10] [%]	Activity [11]	Activity [12]	Ki [14] [µM]	Activity [15] [%]	Activity [16] [%]	IC50 [17] [µM]	IC50 ([18]; read-out: pIC50 (converted)) [µM]	Activity [19] [%]	Activity [20] [%]	IC50 [21] [µM]	SMILES	other results
109	inactive	84.8	inactive	5.3	> 10	> 10	inactive	inactive	4.4	inactive	inactive	> 10	104	65.5	> 10	> 10	70.6	83.1	> 10	O=S(=O)(Nc1ccnn1-c1ccccn1)c1ccc(C(F)(F)F)cc1	Activity [22]: 82.1%; Activity [23]: 83.2%; Activity [24]: inactive; Activity [25]: inactive
85.9	inactive	103	inactive	5.3	> 10	> 10	inactive	inactive	4.5	inactive	inactive	> 10	80.2	78.1	> 10	> 10	89.5	116	> 10	O=S(=O)(Nc1ccnn1-c1ccccn1)c1ccc(Cl)cc1	Activity [22]: 71.1%; Activity [23]: 83.9%; Activity [24]: inactive; Activity [25]: inactive
84.7	inactive	86.5	inactive	5.1	> 10	> 10	inactive	inactive	4.4	inactive	inactive	> 10	77.9	90.4	> 10	> 10	98.3	79.3	> 10	Cn1nccc1NS(=O)(=O)c1ccc(C(F)(F)F)cc1	Activity [13]: inactive; Activity [22]: 79.5%; Activity [23]: 85.5%; Activity [24]: inactive; Activity [25]: inactive

Continued, compound first:

SMILES	Activity [1] [%]	Activity [2]	Activity [3] [%]	Activity [4]	%max [5] [%]	Ki [6] [µM]	IC50 [7] [µM]	Activity [8]	Activity [9]	%max [10] [%]	Activity [11]	Activity [12]	Ki [14] [µM]	Activity [15] [%]	Activity [16] [%]	IC50 [17] [µM]	IC50 ([18]; read-out: pIC50 (converted)) [µM]	Activity [19] [%]	Activity [20] [%]	IC50 [21] [µM]	other results
Cn1nccc1NS(=O)(=O)c1ccc(Cl)cc1	112	inactive	100	inactive	5	> 10	> 10	inactive	inactive	4	inactive	inactive	> 10	105	72.5	> 10	> 10	82.5	105	> 10	Activity [13]: inactive; Activity [22]: 94.7%; Activity [23]: 90.5%; Activity [24]: inactive; Activity [25]: inactive
CCOc1ccc(C[C@H]2NC(=O)CCSSC[C@@H](C(=O)N3CCC[C@H]3C(=O)N[C@@H](CCCN)C(=O)NCC(N)=O)NC(=O)[C@H](CC(N)=O)NC(=O)[C@H]([C@@H](C)O)NC(=O)[C@H]([C@@H](C)CC)NC2=O)cc1 [ATOSIBAN] ([Mpa][dY](Et)ITNCP[Orn]G-NH2; disulfide 1-6)	–	–	–	–	–	–	–	–	–	–	–	–	–	–	–	–	–	–	–	–	IC50 ([18]; read-out: IC50): 0.372 µM
